TAAR1 antagonist: human TAAR1 antagonists, primary screen, Fluo-8 calcium fluorescence, CHO RD-HGA16 cells. Trace amine-associated receptor 1 (Homo sapiens), Q96RJ0. antagonist. inhibition, % at 3 µM. 360,000 compounds, 1.5% hits. AID 624466, 2012;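 active = inhibition above a per-plate cutoff, the mean inhibition of test compounds on that plate plus 3 SD, cut at about 49% in these data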
Target sequence (Q96RJ0 whole entry, looked up): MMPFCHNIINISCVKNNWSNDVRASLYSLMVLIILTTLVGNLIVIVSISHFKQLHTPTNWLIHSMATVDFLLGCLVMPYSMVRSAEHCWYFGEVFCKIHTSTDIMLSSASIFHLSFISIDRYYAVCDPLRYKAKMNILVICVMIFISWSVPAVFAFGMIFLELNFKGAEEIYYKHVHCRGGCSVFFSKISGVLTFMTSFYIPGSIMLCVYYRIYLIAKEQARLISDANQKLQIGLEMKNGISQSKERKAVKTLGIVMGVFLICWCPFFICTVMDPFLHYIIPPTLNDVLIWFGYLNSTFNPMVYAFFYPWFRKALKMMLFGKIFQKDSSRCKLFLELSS
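Test system: CHO RD-HGA16 cells bearing hTAAR1 | Reagent: β-PEA, EC80 | Compound dosing: 3 µM, single point | Schedule: Dye loading 75 min at 37 °C, then 30 min room temperature | Signal: Calcium fluorescence with Fluo-8 | Evaluation: Percent inhibition of PEA-evoked calcium signal, max/basal emission ratio | Control set: DMSO-only wells and EC80 β-PEA-stimulated wells | Repeats: Singlicate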
GPR7 antagonist: GPR7 receptor antagonists, primary screen, cell-based, fluorescence, single concentration; Neuropeptides B/W receptor type 1 (Homo sapiens), P48145; GPR7-expressing cells, fluorescence antagonist assay; inhibition, % at 4.4 µM; 290,000 compounds, 1.1% hits; AID 1861, 2009; in the data active = inhibition above about 16%, passing the limit was not always enough;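 also: cells stimulated with the agonist NPW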
Target sequence (P48145 whole entry, looked up): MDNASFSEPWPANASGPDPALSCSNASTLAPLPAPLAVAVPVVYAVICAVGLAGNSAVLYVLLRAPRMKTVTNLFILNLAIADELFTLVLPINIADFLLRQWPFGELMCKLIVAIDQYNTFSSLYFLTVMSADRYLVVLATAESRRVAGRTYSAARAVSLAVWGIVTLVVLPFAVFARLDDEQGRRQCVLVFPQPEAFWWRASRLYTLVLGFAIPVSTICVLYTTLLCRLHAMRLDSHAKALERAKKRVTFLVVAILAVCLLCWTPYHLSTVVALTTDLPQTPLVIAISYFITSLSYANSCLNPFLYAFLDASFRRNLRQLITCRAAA
CHO parental Ca: ATP-evoked calcium signal inhibitors, parental CHO, primary screen, counter-screen for OX1R antagonist project, cell-based, fluorescence, Fluo-8 calcium dye; parental CHO-K1, ATP-induced calcium, Fluo-8 fluorescence; inhibition, % at 5.6 µM; 330,000 compounds, 0.63% hits; AID 463079, 2010;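 active = inhibition above that plate's mean sample inhibition plus 3 SD, cut at about 26% in these data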
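Test system: untransfected parental CHO cell line. Compound: one dose, 5.6 µM nominal. Detection: intracellular calcium via Fluo-8 no-wash fluorescent dye. Measure: % inhibition. Benchmarks: ATP-challenged DMSO wells low, unchallenged DMSO wells high.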
OX1R antag-1: antagonists of human orexin 1 receptor (OX1R); Orexin/Hypocretin receptor type 1 (Homo sapiens), O43613; OX1R-expressing cells, FRET antagonist read-out; inhibition, % at 6.6 µM; 330,000 compounds, 1.8% hits; in the data active = inhibition mostly above about 38%, no sharp cut-off; inactive = mostly below about 40%
OX1R antag-2: OX1R (HCRTR1) antagonists, primary screen, fluorescence, CHO/OX1R cells, Fluo-8 calcium, orexin A; Orexin/Hypocretin receptor type 1 (Homo sapiens), O43613; Fluo-8 calcium fluorescence; inhibition, % at 5 µM; 330,000 compounds, 0.43% hits;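 active = inhibition above its plate's threshold, mean inhibition of all tested compounds on the plate plus 3 SD, cut at about 37% in these data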
TAAR1 agonist: human TAAR1 agonists, primary screen, Fluo-8 calcium fluorescence, CHO RD-HGA16 cells. Trace amine-associated receptor 1 (Homo sapiens), Q96RJ0. activation, % at 3 µM. AID 624467, 2012. 360,000 compounds, 0.99% hits. vehicle wells 0%, saturating PEA agonist 100%;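 active = activation above the mean activation of all test compounds in the run plus 3 SD, cut at about 38% in these data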
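Test system: RD-HGA16 (CHO) cells co-expressing Gα16 and hTAAR1 / Benchmarks: DMSO vehicle as 0%, PEA at EC100 as 100% / Repeats: no replicates (n 1) / Measure: % activation from peak over basal fluorescence ratio, DMSO-to-PEA scaled / Timing: 17-24 h plating, Fluo-8 75 min 37 °C, 30 min RT / Technique: kinetic Fluo-8 calcium fluorescence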
OX1R HTRF confirm: OX1R (HCRTR1) antagonists, confirmation, cell-based, HTRF; OX1R-expressing cells, HTRF antagonist assay; 1,800 compounds, 49% hits; shares compounds with OX1R antag-1; AID 492964, 2010; inhibition, % at 6.6 µM; in the data active = inhibition above about 55%;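 also: CHO cells expressing OX1R stimulated with orexin A at about EC80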
CHO-K1 HTRF: signal inhibition in parental CHO-K1 cells, counter-screen for OX1R antagonist project, cell-based, HTRF | shares compounds with OX1R antag-1 | HTRF counterscreen | inhibition, % at 6.6 µM | 1,800 compounds, 48% hits; in the data active = inhibition above about 17%
A number is an active result; i = inactive; nt = no result shown. Rows were chosen to be rich in hits. Some 4.6% of all compounds tested hit in one or more screens of this group.

SMILES	TAAR1 antagonist	GPR7 antagonist	CHO parental Ca	OX1R antag-1	OX1R antag-2	TAAR1 agonist	OX1R HTRF confirm	CHO-K1 HTRF
O=C(Nc1ccc2nc(-c3cccs3)[nH]c2c1)c1cccs1	i	i	i	93.0	i	i	i	i
Cc1ccc(S(=O)(=O)NCCOc2nc(N(C)C)nc(N(C)C)n2)cc1	i	i	i	90.3	i	i	64.1	i
Cc1ccc[n+](-c2nc3ccccc3nc2C(=C=[N-])C#N)c1	i	i	i	96	i	i	i	41
CC(C(=O)NC1CCCC1)n1c(-c2ccccn2)nc2ccccc21 (configuration not stated)	i	nt	nt	nt	nt	i	nt	nt
O=[N+]([O-])c1ccc(Sc2cc[n+]([O-])c3ccccc23)c([N+](=O)[O-])c1	i	i	i	98.0	i	i	55.0	78.0
Cc1ccc(CNc2nc(C)nc3sc4c(c23)CCC4)cc1	i	i	i	i	i	i	nt	nt
O=C(/C=C/c1ccc([N+](=O)[O-])cc1)Nc1cccnc1	i	i	i	95.1	i	i	i	26.6
COc1cccc(CNC(=O)[C@H]2CCCN2C(=O)[C@H]2CCCN2C(=O)c2ccc(C)cc2)c1	i	nt	nt	nt	nt	i	nt	nt
Cc1ccccc1-c1ccc2c(c1)[C@@H]1C[C@H]3[C@@H](CN1CC2)[C@H](C)OC(C1CCCCC1)N3C (some centres not stated)	i	nt	nt	nt	nt	i	nt	nt
O=C(O)C1CCCCN1S(=O)(=O)c1cccc2nsnc12 (configuration not stated)	nt	i	i	i	i	nt	nt	nt
O=C(CN1C2=NCCCN2c2ccccc21)c1ccc([N+](=O)[O-])cc1	i	i	i	86.6	i	i	58.3	62.4
O=C(N/C(=C/C=C/c1ccccc1)C(=O)N1CCOCC1)c1ccccc1Cl	i	i	i	i	i	i	nt	nt
Cn1ncc(Cl)c1C(=O)NNC(=O)Nc1cccc2ccccc12	i	i	nt	nt	nt	i	nt	nt
CC(C)c1c(C(=O)N/N=C/c2ccc3c(c2)OCO3)nnn1-c1nonc1N	i	i	i	i	i	i	nt	nt
CCOc1cc(N2CCOCC2)c(OCC)cc1NC(=O)CN1C(=O)N(C)C2(CCCCC2)C1=O	i	nt	i	i	i	i	nt	nt
O=C(NC(=S)Nc1cccc2cccnc12)c1ccccc1	i	i	i	i	i	i	nt	nt
O=C(Nc1ccc2oc(-c3ccccc3)nc2c1)c1ccncc1	i	i	i	i	i	i	nt	nt
COc1ccc(CNC(=O)COC(=O)/C=C/c2cccs2)cc1	i	i	i	i	i	i	nt	nt
CCN(CC(=O)Nc1c(F)cccc1F)C(=O)c1c(-c2ccccc2Cl)noc1C	i	nt	nt	nt	nt	i	nt	nt
O=C(NC(=S)Nc1nc(-c2ccccc2)cs1)c1ccco1	i	i	i	79.2	i	i	62.8	i
C/C(=N/NC(=O)CNC(=O)c1cccnc1)c1ccc([N+](=O)[O-])cc1	i	i	i	89.7	i	i	i	43.5
CNC(=O)COC(=O)c1ccc([N+](=O)[O-])cc1Cl	i	i	i	120	i	i	i	74
COc1ccc(NC(=O)c2cc(C3CCCCN3C(=O)c3ccc(NC(C)=O)cc3)on2)c(C)c1 (configuration not stated)	i	nt	nt	nt	nt	i	nt	nt
O=[N+]([O-])c1ccc(Cl)cc1Sc1nc2ccccc2o1	i	i	i	i	i	i	nt	nt
COC1=CC(=O)OC(c2cccc(C#N)c2)C1 (configuration not stated)	i	nt	nt	nt	nt	i	nt	nt
SMILES	TAAR1 antagonist	GPR7 antagonist	CHO parental Ca	OX1R antag-1	OX1R antag-2	TAAR1 agonist	OX1R HTRF confirm	CHO-K1 HTRF
O=[N+]([O-])c1ccc(N2CCN(CCOCCO)CC2)c([N+](=O)[O-])c1	i	i	i	85.1	i	i	i	38.6
CC(C)C[C@H]1CNC(=S)N1C[C@H]1CCCN1C[C@H](CC(C)C)N1C[C@H](Cc2ccc(O)cc2)N(CC2CCCCCC2)C1=S	i	nt	nt	nt	nt	i	nt	nt
O=C(N/N=C/c1ccc([N+](=O)[O-])o1)C1CC1	i	i	i	127	i	i	58	75
CCOc1ccc(-c2cc(N)n(S(=O)(=O)c3ccc(OC)c(OC)c3)n2)cc1	i	i	i	i	i	i	nt	nt
Nc1[nH]c(C(=O)c2ccc(Br)cc2)c(-c2ccc(Cl)cc2[N+](=O)[O-])c1C(=O)NCCc1c[nH]c2ccccc12	i	nt	nt	nt	nt	i	nt	nt
O=C(O)CCCCCNS(=O)(=O)c1cccc2c1C(=O)c1ccccc1C2=O	i	i	i	138	i	i	55	86
CNC(=O)c1c(NC(=O)c2ccco2)sc2c1CCC2	i	i	i	78	i	i	i	i
Cc1noc(C)c1S(=O)(=O)N1CCN(c2ccccc2Cl)CC1	i	nt	nt	nt	nt	i	nt	nt
CC1CCN(C(=O)CN(C)S(=O)(=O)c2cccc3nsnc23)CC1	i	i	i	82.7	i	i	i	35.9
COC(=O)[C@H]1C[C@@H]1[C@H](NS(=O)(=O)c1ccc2ccccc2c1)c1ccccc1	i	i	i	79	i	i	i	i
O=C(CCN1C(=O)c2ccccc2C1=O)N1CCOCC1	i	i	i	i	i	i	nt	nt
CNc1nc(N2CCc3ccccc32)ncc1F	i	i	i	89	i	i	83	i
COC(=O)c1cc2c(c3c4ccccc4n(S(=O)(=O)c4ccccc4)c13)C(=O)N(C)C2	i	nt	nt	nt	nt	i	nt	nt
COc1cccc(/C=C/C(=O)Nc2cccc(C(C)=O)c2)c1OC	i	i	i	i	i	i	nt	nt
O=C(O)COc1ccccc1/C=C1\SC(=S)N(/N=C/c2ccccc2O)C1=O	i	i	i	98	i	i	70	46
COc1ccc(CN2C(=O)C(CC(=O)NCc3ccco3)CC(C(=O)N3CCOCC3)=C2C)cc1 (configuration not stated)	i	nt	nt	nt	nt	i	nt	nt
COC(=O)c1ccc(NC(=O)CSc2nnc(C)n2CC2CCCO2)cc1 (configuration not stated)	i	i	i	89.1	i	i	i	i
O=[N+]([O-])c1cccc(-c2nc(-c3ccncc3)no2)c1	i	i	i	112.6	i	i	i	41.6
O=C(CCN1C(=O)c2cccc3cccc(c23)C1=O)NCC1CCCO1 (configuration not stated)	i	i	i	92	i	i	i	40
Cc1ccc(NC(=O)CN2CCN(C(=O)C3CC3)CC2)c(F)c1	i	nt	nt	nt	nt	i	nt	nt
CC1CCCC/C1=N\Nc1ccc(S(N)(=O)=O)cc1[N+](=O)[O-] (configuration not stated)	i	i	i	116.0	i	i	i	26.0
